# Data reported in paper PMC4398643 (Analytical biochemistry, 2015).
# Molecular target: T1, 15-LOX-2 (Homo sapiens, UniProt O15296)
# T1 sequence (O15296 1-676): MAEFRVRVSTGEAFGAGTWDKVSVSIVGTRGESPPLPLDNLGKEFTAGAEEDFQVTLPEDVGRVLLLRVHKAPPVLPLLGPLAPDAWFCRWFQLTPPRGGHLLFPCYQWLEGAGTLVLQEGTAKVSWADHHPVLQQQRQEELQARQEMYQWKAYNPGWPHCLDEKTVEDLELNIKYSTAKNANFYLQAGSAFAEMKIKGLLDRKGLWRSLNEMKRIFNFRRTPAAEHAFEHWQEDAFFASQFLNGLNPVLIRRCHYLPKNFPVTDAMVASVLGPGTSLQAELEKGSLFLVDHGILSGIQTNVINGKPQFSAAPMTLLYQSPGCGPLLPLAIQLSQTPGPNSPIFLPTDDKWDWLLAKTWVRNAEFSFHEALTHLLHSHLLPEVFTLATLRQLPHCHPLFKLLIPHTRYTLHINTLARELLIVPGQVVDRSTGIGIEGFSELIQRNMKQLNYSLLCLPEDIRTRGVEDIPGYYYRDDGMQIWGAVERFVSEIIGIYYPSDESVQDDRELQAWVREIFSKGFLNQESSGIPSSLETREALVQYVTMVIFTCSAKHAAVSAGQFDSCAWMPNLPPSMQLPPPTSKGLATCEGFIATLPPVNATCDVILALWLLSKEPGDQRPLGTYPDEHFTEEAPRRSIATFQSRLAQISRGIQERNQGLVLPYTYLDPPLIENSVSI
# Experiment: 96-well allosteric effector assay
# Type: biochemical
# Conditions: for AA/GLA ratio (15-HETE/13-HOTrE(γ) peak area ratio): 4 µM AA and 16 µM GLA, ratio without effector 2.3 ± 0.1
# Outline: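 15-LOX-2 (~150 nM final) is preincubated 30 s with the perdeuterated effector in 50 mM ammonium bicarbonate, pH 7.5, with 0.01% PPS detergent in 96-well plates. Turnover uses AA:GLA at 1:4 (20 µM total substrate), kept below 20% conversion. Plates are held at 4° C during HPLC-MS analysis, with products identified by MS/MS. The substrate preference is the 15-HETE/13-HOTrE(γ) peak-area ratio.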
structure (smiles),measurement,setting,value
[2H]C(C([2H])=C([2H])C([2H])(O)C([2H])([2H])C([2H])([2H])C([2H])([2H])C([2H])([2H])C([2H])([2H])[2H])=C([2H])C([2H])([2H])C([2H])([2H])C([2H])([2H])C([2H])([2H])C([2H])([2H])C([2H])([2H])C([2H])([2H])C(=O)O (stereo not drawn) [d30-13-HODE],AA/GLA ratio (15-HETE/13-HOTrE(γ) peak area ratio),10 µM d30-13-HODE,1.4 ± 0.1
same,AA/GLA ratio (15-HETE/13-HOTrE(γ) peak area ratio),20 µM d30-13-HODE,1.1 ± 0.1
same,effect on AA and GLA catalysis,"based on standard curve for AA and GLA products, data not shown","reducing AA catalysis, but not affecting GLA catalysis significantly"
